Usually Ki stands for a measure of affinity in units of concentration, obtained from inhibition or displacement. Usually IC50 stands for the midpoint of a concentration-inhibition curve. In general, inhibition refers to how much of the control response was suppressed.

Where only a bound is given, the exact number is not on record here.

For assay [1], the target named is Nitric oxide synthase 1 (Rattus norvegicus, UniProt P29476). Kind of assay: Inhibition of rat recombinant nNOS expressed in baculovirus-infected Sf9 cells assessed as conversion of oxyhemoglobin to methemoglobin by UV spectrophotometer analysis.
Nitric oxide synthase 1, sequence (P29476 whole entry): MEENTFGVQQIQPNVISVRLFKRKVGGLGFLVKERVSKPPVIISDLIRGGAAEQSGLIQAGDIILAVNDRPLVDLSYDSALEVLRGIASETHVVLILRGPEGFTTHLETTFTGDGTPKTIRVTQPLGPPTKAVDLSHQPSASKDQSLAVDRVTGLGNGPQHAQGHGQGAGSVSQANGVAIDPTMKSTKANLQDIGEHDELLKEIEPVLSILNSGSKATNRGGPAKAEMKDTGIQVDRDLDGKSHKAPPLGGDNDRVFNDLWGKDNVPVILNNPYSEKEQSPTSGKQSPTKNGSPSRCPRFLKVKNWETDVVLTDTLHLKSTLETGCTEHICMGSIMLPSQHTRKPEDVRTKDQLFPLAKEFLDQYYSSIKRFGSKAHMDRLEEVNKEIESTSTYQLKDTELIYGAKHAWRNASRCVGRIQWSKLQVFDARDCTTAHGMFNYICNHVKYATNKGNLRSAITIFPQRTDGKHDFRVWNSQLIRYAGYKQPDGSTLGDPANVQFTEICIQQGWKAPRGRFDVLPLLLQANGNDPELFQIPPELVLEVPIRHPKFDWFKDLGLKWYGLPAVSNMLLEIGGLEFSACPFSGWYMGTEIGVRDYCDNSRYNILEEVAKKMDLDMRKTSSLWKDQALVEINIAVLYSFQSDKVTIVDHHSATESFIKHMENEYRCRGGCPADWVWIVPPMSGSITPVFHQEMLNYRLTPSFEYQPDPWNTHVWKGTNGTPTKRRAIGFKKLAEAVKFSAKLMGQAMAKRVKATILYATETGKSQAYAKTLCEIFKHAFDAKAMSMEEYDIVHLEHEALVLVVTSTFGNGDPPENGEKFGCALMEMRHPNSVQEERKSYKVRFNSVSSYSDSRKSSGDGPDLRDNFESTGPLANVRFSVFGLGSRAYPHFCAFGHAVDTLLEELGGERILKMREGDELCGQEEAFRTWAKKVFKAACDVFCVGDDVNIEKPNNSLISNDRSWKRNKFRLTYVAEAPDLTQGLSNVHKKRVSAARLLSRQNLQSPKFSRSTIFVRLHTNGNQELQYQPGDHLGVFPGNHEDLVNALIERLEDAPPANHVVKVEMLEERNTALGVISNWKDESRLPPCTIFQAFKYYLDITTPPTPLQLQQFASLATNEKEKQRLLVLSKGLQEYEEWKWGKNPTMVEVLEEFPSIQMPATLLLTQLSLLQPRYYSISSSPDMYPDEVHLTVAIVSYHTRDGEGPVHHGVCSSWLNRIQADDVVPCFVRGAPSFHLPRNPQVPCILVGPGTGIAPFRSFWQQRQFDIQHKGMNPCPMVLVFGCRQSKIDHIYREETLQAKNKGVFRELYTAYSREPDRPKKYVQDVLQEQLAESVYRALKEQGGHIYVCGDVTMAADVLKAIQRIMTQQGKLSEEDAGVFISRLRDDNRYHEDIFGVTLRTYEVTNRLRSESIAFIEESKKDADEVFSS
In assay [2] the target is T1, Nitric oxide synthase 3 (Mus musculus, UniProt P70313).
T1 sequence (P70313 whole entry): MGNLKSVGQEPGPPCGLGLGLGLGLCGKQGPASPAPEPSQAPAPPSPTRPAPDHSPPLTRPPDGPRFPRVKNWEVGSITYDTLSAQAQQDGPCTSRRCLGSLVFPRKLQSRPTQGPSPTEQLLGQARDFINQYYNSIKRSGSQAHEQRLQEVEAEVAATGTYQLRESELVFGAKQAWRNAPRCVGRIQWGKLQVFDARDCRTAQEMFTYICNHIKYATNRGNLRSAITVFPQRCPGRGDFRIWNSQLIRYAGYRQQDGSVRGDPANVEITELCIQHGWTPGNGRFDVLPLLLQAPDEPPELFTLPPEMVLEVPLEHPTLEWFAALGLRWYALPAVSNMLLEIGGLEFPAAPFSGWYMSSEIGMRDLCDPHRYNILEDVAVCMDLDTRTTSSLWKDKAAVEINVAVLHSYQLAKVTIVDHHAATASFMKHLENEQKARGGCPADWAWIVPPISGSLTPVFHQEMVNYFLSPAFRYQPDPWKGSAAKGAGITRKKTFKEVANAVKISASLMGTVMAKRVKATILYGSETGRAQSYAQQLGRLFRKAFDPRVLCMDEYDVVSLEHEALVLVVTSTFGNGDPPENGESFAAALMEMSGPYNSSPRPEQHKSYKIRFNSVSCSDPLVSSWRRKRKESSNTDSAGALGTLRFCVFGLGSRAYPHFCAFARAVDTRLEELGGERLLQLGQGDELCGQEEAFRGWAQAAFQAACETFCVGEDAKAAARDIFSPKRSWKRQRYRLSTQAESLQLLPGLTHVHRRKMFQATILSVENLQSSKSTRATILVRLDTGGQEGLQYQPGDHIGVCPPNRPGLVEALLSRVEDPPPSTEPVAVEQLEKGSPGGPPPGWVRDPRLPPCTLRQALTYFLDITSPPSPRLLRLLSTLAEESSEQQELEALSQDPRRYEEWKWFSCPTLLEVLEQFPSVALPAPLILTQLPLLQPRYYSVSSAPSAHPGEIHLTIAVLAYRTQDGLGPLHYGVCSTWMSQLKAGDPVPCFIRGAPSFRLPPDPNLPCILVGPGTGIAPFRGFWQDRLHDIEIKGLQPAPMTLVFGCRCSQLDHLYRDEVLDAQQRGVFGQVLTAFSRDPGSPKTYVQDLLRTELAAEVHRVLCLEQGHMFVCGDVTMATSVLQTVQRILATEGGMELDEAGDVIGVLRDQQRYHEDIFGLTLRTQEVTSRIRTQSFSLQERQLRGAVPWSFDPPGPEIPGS
Kind of assay: Inhibition of C57BL/6 mouse eNOS assessed as conversion of oxyhemoglobin to methemoglobin by UV spectrophotometer analysis. The essentials:
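eNOS from H5V mouse endothelial cells (passage 5, DMEM with 10% FCS, 37 °C, 5% CO2). Cells were sonicated in Tris-HCl pH 7.4 with EDTA, DTT and protease inhibitors, and the 20,000 g supernatant was used. Activity was followed as oxyhemoglobin→methemoglobin conversion in Hepes pH 7.4 with L-arginine, NADPH, FAD, BH4, Ca2+ and calmodulin. Compounds tested at 500, 100 and 50. Results reported as Ki or percent inhibition.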

Assay [3] has as its system Radical scavenging activity. Kind of assay: Antioxidant activity assessed as DPPH free radical scavenging activity after 10 mins. Type of assay: functional. The essentials:
(§1)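 Compounds in ethanol with DPPH radical, tested at 50, 100 and 500, held 10 min at room temperature. Absorbance read at 517 nm and reported as percent decrease against control. IC50 was calculated for selected compounds. Trolox served as reference. Standard deviation was ≤10% (n ≥ 3).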
For orientation: DPPH is a stable violet radical that fades when it is reduced.

A short description of assay [4]: Antioxidant activity assessed as NADH oxidation-induced superoxide radical scavenging activity after 20 mins. The format is functional. The essentials:
(§2)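 Superoxide generated without a Fenton-type reaction from NADH, EDTA/MnCl2 and β-mercaptoethanol in triethanolamine-diethanolamine buffer, pH 7.4 (1 mL). Compounds tested at 25, 50 and 100. […] IC50 was calculated. SOD (40 mU/ml) served as reference. SD ≤10% (n ≥ 3).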

Assay [5] relates to Plasma. The assay is described as follows: Antioxidant activity in human plasma assessed as inhibition of Fe2+-induced lipid hydroperoxidation after 2 hrs by FOX assay. Type of assay: functional, cell-free.
Assay [6] concerns Radical scavenging activity. Kind of assay: Antioxidant activity assessed as DPPH free radical scavenging activity at 500 uM after 10 mins relative to control. Type of assay: functional. The essentials: as §1
For assay [7], the system named is Radical scavenging activity. Kind of assay: Antioxidant activity assessed as DPPH free radical scavenging activity at 100 uM after 10 mins relative to control. The format is functional. The essentials: as §1
Assay [8] has as its system Radical scavenging activity. The assay is described as follows: Antioxidant activity assessed as DPPH free radical scavenging activity at 50 uM after 10 mins relative to control. Type of assay: functional. The essentials:
as §1

A short description of assay [9]: Antioxidant activity assessed as NADH oxidation-induced superoxide radical scavenging activity at 100 uM after 20 mins relative to control. Type of assay: functional. The essentials: as §2
Assay [10] is described as follows: Antioxidant activity assessed as NADH oxidation-induced superoxide radical scavenging activity at 50 uM after 20 mins relative to control. The format is functional. The essentials:
as §2

Assay [11] is described as follows: Antioxidant activity assessed as NADH oxidation-induced superoxide radical scavenging activity at 25 uM after 20 mins relative to control. Type of assay: functional. The essentials:
as §2

In assay [12] the test system is Plasma. Kind of assay: Antioxidant activity in human plasma assessed as inhibition of Fe2+-induced lipid hydroperoxidation at 100 uM after 2 hrs by FOX assay relative to control. Type of assay: functional, cell-free. The essentials:
(§3)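 Plasma from a healthy donor: heparinized venous blood taken after an overnight fast, spun at 800 g for 20 min. Plasma was diluted 1:1 with oxygenated PBS and incubated 2 h at 37 °C with or without compound (10, 50, 100). Lipid hydroperoxides were measured by FOX assay (Fe2+→Fe3+ with xylenol orange, 560 nm), calibrated against H2O2. Results given as percent inhibition against untreated plasma.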

The test system of assay [13] is Plasma. Kind of assay: Antioxidant activity in human plasma assessed as inhibition of Fe2+-induced lipid hydroperoxidation at 50 uM after 2 hrs by FOX assay relative to control. Type of assay: functional, cell-free. The essentials: as §3
For assay [14], the system named is Plasma. The assay is described as follows: Antioxidant activity in human plasma assessed as inhibition of Fe2+-induced lipid hydroperoxidation at 25 uM after 2 hrs by FOX assay relative to control. Type of assay: functional, cell-free.

As for `Cc1nccn1CC(=O)c1ccc([N+](=O)[O-])cc1`, the Ki was 74 µM in assay [1] and over 2000 µM in assay [2]. The IC50 in [3] came to 165 µM; in assay [4], 70 µM; in assay [5], 1.75 µM.
`O=C(Cn1nc2ccccc2n1)c1ccc([N+](=O)[O-])cc1`: the Ki amounted to 22.5 µM in [1] and 30 µM in assay [2].
For the compound `O=C(Cn1cnc(-c2ccccc2)c1)c1ccc([N+](=O)[O-])cc1`, the Ki in assay [1] stood at 45 µM; in assay [2], 70 µM.
On to `CCCc1nccn1CC(=O)c1ccc([N+](=O)[O-])cc1`, for which the Ki turned out to be 40 µM in assay [1] and 45 µM in [2]. Further, the Activity result in assay [3] was “Dose-dependent effect”; in assay [6] it was 56%; in assay [7], 35%; in [8], 25%; in [4], “Dose-dependent effect”; in [9], 62%. For the same compound, the results for the Activity in assay [10] and in [11] were 34% and 22%, respectively. The figures for the IC50 in [3], in [4] and in assay [5] were 262 µM, 38 µM and over 100 µM, respectively. Also, the inhibition was 44% in [12], 31% in assay [13] and 30% in assay [14].
`Cc1nccn1CC(=O)c1ccc(Br)cc1`: the Ki in assay [1] worked out at 620 µM.
With `O=C(Cn1cc2ccccc2n1)c1ccc([N+](=O)[O-])cc1`, the Ki in [1] stood at 32.5 µM; in assay [2] it was 60 µM.
In the case of `O=C(Cn1cnc2ccccc21)c1ccccc1`, the Ki in [1] was found to be 480 µM.
For `O=C(Cn1cnc2cccnc21)c1ccc([N+](=O)[O-])cc1`, the results for the Ki in [1] and in assay [2] were 31.7 µM and 70.2 µM, respectively.
`CC(C)c1nccn1CC(=O)c1ccc(Br)cc1`: the Ki in assay [1] came to 450 µM.
As to `O=C(Cn1ccnc1-c1ccccc1)c1ccc([N+](=O)[O-])cc1`, the Ki in assay [1] was 40 µM; in assay [2] it was 37.5 µM.
For the compound `Cc1cc2ncn(CC(=O)c3ccc([N+](=O)[O-])cc3)c2cc1C`, the results for the Ki in assay [1] and in assay [2] were 13.8 µM and 37.5 µM, respectively. Also, the Activity entry in [3] was “Dose-dependent effect”; in assay [6] it was 45%; in assay [7], 19%; in assay [8], 11%; in assay [4], “Dose-dependent effect”; in [9], 45%. Besides, the Activity in assay [10] came out at 37%; in [11], 0%. Further, the IC50 was over 500 µM in [3] and over 100 µM in assay [4].
For `O=C(Cn1cncn1)c1ccc([N+](=O)[O-])cc1`, the figures for the Ki in assay [1] and in [2] were 47.5 µM and 40 µM, respectively.
For the compound `CC(C)c1nccn1CC(=O)c1ccc([N+](=O)[O-])cc1`, the results for the Ki in assay [1] and in assay [2] were 22.5 µM and 500 µM, respectively. Moreover, the IC50 in [3] is 230 µM; in [4], 185 µM; in assay [5], over 100 µM.
In the case of `O=C(Cn1cc2cccc([N+](=O)[O-])c2n1)c1ccc([N+](=O)[O-])cc1`, the Ki was determined as 66.2 µM in [1] and 75 µM in assay [2].
Take `Cc1cc(C)n(CC(=O)c2ccc([N+](=O)[O-])cc2)n1`: the Ki was 65 µM in assay [1] and 90 µM in [2].
As to `CC(C)c1nccn1CC(=O)c1ccccc1`, the Ki in assay [1] was determined as 750 µM.
As for `O=C(Cn1cnc([N+](=O)[O-])c1)c1ccc([N+](=O)[O-])cc1`, the Ki in assay [1] and in assay [2] was 120 µM in each case.
In the case of `O=C(Cn1cnc(-c2ccccc2)c1-c1ccccc1)c1ccc([N+](=O)[O-])cc1`, the Ki amounted to 36.3 µM in assay [1] and 25 µM in assay [2].
As to `Cc1nccn1CC(=O)c1ccccc1`, the inhibitory constant (Ki) in assay [1] was over 500 µM.
With `O=C(Cn1cnc2ncccc21)c1ccc([N+](=O)[O-])cc1`, the Ki in assay [1] stood at 35.8 µM; in assay [2], 45 µM.
With `O=C(Cn1nnc2ccccc21)c1ccc([N+](=O)[O-])cc1`, the Ki in assay [1] was found to be 12.5 µM; in assay [2], 32.5 µM. For the same compound, the Activity entry in assay [3] is “Dose-dependent effect”; in [6], 31%; in assay [7] it was 21%; in assay [8], 14%; in assay [4], “Dose-dependent effect”; in [9], 51%. For the same compound, the Activity in assay [10] was determined as 35%; in assay [11], 26%. Besides, the IC50 is over 500 µM in assay [3], 85 µM in assay [4] and 17 µM in assay [5]. The inhibition in assay [12] was 57%; in [13] it was 48%; in assay [14], 37%.
Turning to `O=C(Cn1cnc2ccccc21)c1ccc([N+](=O)[O-])cc1`, the figures for the Ki in assay [1] and in assay [2] were 46.6 µM and 2.75 µM, respectively.
Consider `CCc1nc(C)cn1CC(=O)c1ccc([N+](=O)[O-])cc1`, for which the Ki in assay [1] and in assay [2] was 75 µM throughout.
In the case of `Cc1ccnn1CC(=O)c1ccc([N+](=O)[O-])cc1`, the Ki amounted to 63 µM in assay [1] and 30 µM in assay [2].
Taken in the same sequence, the figures for `O=C(Cn1cccn1)c1ccc([N+](=O)[O-])cc1` were 40 µM and 60 µM.
Regarding `O=C(Cn1ccnc1)c1ccc([N+](=O)[O-])cc1`, the Ki in [1] is 105 µM; in assay [2], over 5000 µM. The IC50 stood at 415 µM in assay [3], 165 µM in assay [4] and 18 µM in assay [5].
In the case of `O=C(Cn1cccc1)c1ccc([N+](=O)[O-])cc1`, in assay [1], the Ki stood at 230 µM.
In the case of `O=C(Cn1ccnc1)c1ccc(S(=O)(=O)C(F)(F)F)cc1`, in [1], the Ki came out at 450 µM.
With `Cc1cncn1CC(=O)c1ccc([N+](=O)[O-])cc1`, the Ki in assay [1] amounted to 90 µM; in assay [2], 45 µM.

The values are drawn from ChEMBL document CHEMBL1944541, “Novel inhibitors of nitric oxide synthase with antioxidant properties” (Eur J Med Chem, 2012).
